Measured values from different studies.
Lines come from different studies, so protocols differ.

Structure (SMILES) | target or system | test | system | setting | measurement | result
COc1ccc([C@@]23Oc4cc(OC)cc(OC)c4[C@@]24NC(C)=N[C@@]4(O)[C@H](C(=O)N(C)OC)[C@H]3c2ccccc2)cc1 | – | metabolic stability | human, liver microsomes | – | half-life | 120 min
Cn1cc2c3c1C(=O)C(N)=CC3=NCC2 | HepG2 | cell growth or viability, MTT | – | 72 h | CC50 | 2000 nM
CN1CCN(S(=O)(=O)c2cc([N+](=O)[O-])ccc2N(CCOS(C)(=O)=O)CCOS(C)(=O)=O)CC1 | – | – | female SCID mouse, plasma | intraperitoneal, 25 mg/kg | MRT(0-inf) | 25.2 min
CC(C)(N)CNC(=O)O[C@H]1CCC[C@@]2(C1)OOC1(O2)C2CC3CC(C2)CC1C3 (stereo partly drawn) | – | – | male CD-1 mouse, plasma | intravenous, 3 mg/kg | MRT(0-inf) | 32.5 min
Cn1cc2c3c1C(=O)C(N)=CC3=[N+](C)CC2 | HepG2 | cell growth or viability, MTT | – | 72 h | CC50 | 1000 nM
CNC(C)Cc1ccc2n[se]nc2c1 (stereo not drawn) | – | metabolic stability | human, liver microsomes | 0.5 µM | half-life | > 150 min
NCCNC(=O)O[C@H]1CCC[C@@]2(C1)OOC1(O2)C2CC3CC(C2)CC1C3 (stereo partly drawn) | – | – | male CD-1 mouse, plasma | intravenous, 3 mg/kg | MRT(0-inf) | 35.2 min
CNC(C)Cc1ccc2c(c1)OCO2 (stereo not drawn) | – | metabolic stability | human, liver microsomes | 0.5 µM | half-life | > 150 min
COCC1=N[C@@]2(O)[C@H](C(=O)N(C)OC)[C@@H](c3ccccc3)[C@]3(c4ccc(OC)cc4)Oc4cc(OC)cc(OC)c4[C@]23N1 | – | metabolic stability | human, liver microsomes | 1 µM, pH 7.4 | half-life | 24.8 min
